Published values gathered from unrelated publications.
Each line is one published result; the experiments were not run side by side.
Target: Bone morphogenetic protein receptor type-2 (BMPR2, Homo sapiens, UniProt Q13873)
Sequence (Q13873 27-1038, as in one of the studies): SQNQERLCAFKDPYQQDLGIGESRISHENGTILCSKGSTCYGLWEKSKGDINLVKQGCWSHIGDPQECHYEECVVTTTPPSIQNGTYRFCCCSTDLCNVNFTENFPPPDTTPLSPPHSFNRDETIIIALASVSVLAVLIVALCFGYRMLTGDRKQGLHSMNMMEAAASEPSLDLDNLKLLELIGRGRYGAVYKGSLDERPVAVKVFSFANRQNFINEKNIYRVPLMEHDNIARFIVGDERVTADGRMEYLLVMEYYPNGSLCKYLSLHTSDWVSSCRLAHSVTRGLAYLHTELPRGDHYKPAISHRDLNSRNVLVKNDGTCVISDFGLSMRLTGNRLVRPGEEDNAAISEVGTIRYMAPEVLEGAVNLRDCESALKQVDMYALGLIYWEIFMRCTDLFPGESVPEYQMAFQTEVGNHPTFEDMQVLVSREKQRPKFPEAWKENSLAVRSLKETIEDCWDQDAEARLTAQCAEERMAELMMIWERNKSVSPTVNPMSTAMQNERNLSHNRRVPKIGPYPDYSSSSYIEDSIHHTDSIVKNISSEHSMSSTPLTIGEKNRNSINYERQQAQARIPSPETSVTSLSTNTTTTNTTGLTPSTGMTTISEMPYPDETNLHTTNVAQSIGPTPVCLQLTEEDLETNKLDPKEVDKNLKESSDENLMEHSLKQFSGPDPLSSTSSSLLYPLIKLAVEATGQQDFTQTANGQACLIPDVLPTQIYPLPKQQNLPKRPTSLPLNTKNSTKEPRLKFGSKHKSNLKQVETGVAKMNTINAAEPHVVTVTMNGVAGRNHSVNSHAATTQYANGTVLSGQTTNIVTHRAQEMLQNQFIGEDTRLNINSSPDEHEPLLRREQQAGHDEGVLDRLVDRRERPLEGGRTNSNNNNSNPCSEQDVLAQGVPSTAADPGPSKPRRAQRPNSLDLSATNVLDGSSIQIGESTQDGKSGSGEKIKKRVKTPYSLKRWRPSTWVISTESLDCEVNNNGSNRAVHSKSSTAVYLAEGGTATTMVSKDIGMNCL

| Compound | assay | setting | remaining binding [%] |
| --- | --- | --- | --- |
| N[C@@H]1CCN(c2nccc(-c3cnn4ncccc34)n2)C1 | binding | 1 µM | 100 |
| O=C(c1ccc(Nc2ncc(Cl)c(-c3cc4ccccc4s3)n2)cc1)N1CCC(N2CCCC2)CC1 | binding, competition with immobilised ligand | 1 µM | 29 |
| CS(=O)(=O)c1cc(C2(NC(=O)c3cncc4c3cnn4-c3ccc(F)cc3)CC2)ccn1 | cell-free assay, competition with immobilised ligand | 1 µM | 99 |
| CN(C)c1ncc(F)c(-c2cnn3ncccc23)n1 | binding | 1 µM | 74 |
| COc1ncc2cc3ccccc3nc2c1C#N | cell-free assay, competition with immobilised ligand | 5 µM | 100 |
| FC(F)(F)Oc1cccc(-c2cnc3ccc(-c4ccncc4)nn23)c1 | cell-free assay, competition with immobilised ligand | 5 µM | 56 |
| CCOC(=O)c1cc2cc(-c3cc(C(=O)NCc4ccc(C(=O)O)cc4)nn3C)ccc2[nH]1 | cell-free assay, competition with immobilised ligand | 0.1 µM | 82 |
| c1cnn2ncc(-c3ccnc(N4CCC45COC5)n3)c2c1 | binding | 1 µM | 68 |
| Nc1ncc2c(n1)-c1c([nH]c3ccc(C#CC4CC4)cc13)CCCC2 | binding, competition with immobilised ligand | 1 µM | 96 |
| c1cncc(-c2cccc(Nc3nccc(NC4CCCCC4)n3)c2)c1 | binding, competition with immobilised ligand | 10 µM | 40 |
| CNCc1ccccc1-c1csc([C@@H](C)Nc2nc(C)nc3cc(OC)c(OC)cc23)c1 | cell-free assay, competition with immobilised ligand | 1 µM | 100 |
| Cc1cnc(Nc2ccc(C(=O)N3CCC(N4CCCC4)CC3)cc2)nc1-c1cc2ccccc2s1 | binding, competition with immobilised ligand | 1 µM | 25 |
| CC1CCCN1c1nccc(-c2cnn3ncccc23)n1 (stereo not drawn) | binding | 1 µM | 97 |
| C[C@@H]1CN(c2ccc3ncc(-c4ccc5[nH]nc(C6CC6)c5c4)n3n2)C[C@H](C)O1 | binding, competition with immobilised ligand | 0.5 µM | 56 |
| COc1cnc(Nc2cccc(S(N)(=O)=O)c2)nc1N1CCN(c2ccccc2)CC1 | binding, competition with immobilised ligand | 1 µM | 0.1 |
| Cc1c(NC(=O)c2cc(C(N)=O)nc3cc(F)ccc23)c(C(F)(F)F)nn1Cc1ccc(C(C)(C)C)cc1 | cell-free assay, competition with immobilised ligand | 1 µM | 100 |
| C[C@H]1CCN(c2nccc(-c3cnn4ncccc34)n2)C1 | binding | 1 µM | 97 |
| O=C(NCCCN1CCOCC1)c1ccc(Nc2ncc(Cl)c(-c3ccc(Cl)s3)n2)cc1 | binding, competition with immobilised ligand | 1 µM | 55 |
| NS(=O)(=O)c1cc(NC(=O)Cc2ccccc2)ccc1Oc1cccc(Cl)c1 | cell-free assay, competition with immobilised ligand | 1 µM | 73 |
| O=C(Nc1c[nH]nc1C(=O)NC1CCNCC1)c1cc(F)cc(F)c1 | binding, competition with immobilised ligand | 1 µM | 100 |
| CCCCN(CCCC)C(=O)CN1C[C@@H](c2cc(OC)c3c(c2)OCO3)[C@H](C(=O)O)[C@H]1CC(C)(C)CCC | cell-free assay, competition with immobilised ligand | 1 µM | 86.7 |
| CN(CCCC(F)(F)F)c1nccc(-c2cnn3ncccc23)n1 | binding | 1 µM | 97 |
| CCC(=N\O)/C(C)=C/c1ccc(F)cc1 | cell-free assay, competition with immobilised ligand | 1 µM | 81 |
| CN(C)c1nccc(-c2cnn3ncccc23)n1 | binding | 1 µM | 99 |
